The source of these data is ChEMBL document CHEMBL1240487, “Discovery of a potent, selective, and orally bioavailable pyridinyl-pyrimidine phthalazine aurora kinase inhibitor” (J Med Chem, 2010).

A word on the IC50: it is the midpoint of a concentration-inhibition curve. By half-life is commonly meant how long it takes for the measured level to halve. A high value points to slow decline. Broadly, the inhibition in vivo is how much of the control response was suppressed.

One data set has as its target Angiopoietin-1 receptor (Homo sapiens, UniProt Q02763). Description: Inhibition of Tie-2 by HTRF assay. In short, it runs like this:
(§1)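 Enzyme inhibition was run with ATP at its Km for each kinase. Values are averages of at least two determinations.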
(In general: TR-FRET usually uses a lanthanide donor and a delayed reading to cut background.)

Data set [1] has as its target Mast/stem cell growth factor receptor Kit (Homo sapiens, UniProt P10721). Description: Inhibition of c-Kit by HTRF assay. Put shortly: as §1
Data set [2] has as its target Macrophage colony-stimulating factor 1 receptor (Homo sapiens, UniProt P07333). Kind of data set: Inhibition of c-Fms by HTRF assay. In short, it runs like this: as §1
Data set [3] has as its target Proto-oncogene tyrosine-protein kinase Src (Homo sapiens, UniProt P12931). Description: Inhibition of Src by HTRF assay. Put shortly: as §1
Data set [4] concerns the target Hepatocyte growth factor receptor (Homo sapiens, UniProt P08581). Description: Inhibition of c-Met by HTRF assay. Put shortly:
as §1

The nature of data set [5]: Clearance in Sprague-Dawley rat at 0.5 mg/kg, iv and 2 mg/kg, po. Format: ADME, organism-based. The settings on record: in vivo.
Data set [6] can be described thus: Volume of distribution at steady state in Sprague-Dawley rat at 0.5 mg/kg, iv and 2 mg/kg, po. The format is ADME, organism-based. To be noted: in vivo, read-out: Vdss.
Data set [7] is described as follows: Half life in Sprague-Dawley rat at 0.5 mg/kg, iv and 2 mg/kg, po. The format is ADME, organism-based. To be noted: in vivo.
Data set [8] deals with RAC-beta serine/threonine-protein kinase (Homo sapiens, UniProt P31751). Kind of data set: Inhibition of PKBbeta by HTRF assay. In short, it runs like this:
as §1

For data set [9], the target named is Ribosomal protein S6 kinase alpha-5 (Homo sapiens, UniProt O75582). Description: Inhibition of MSK1 by HTRF assay. In short, it runs like this: as §1
For data set [10], the target named is T1, Aurora kinase B (Homo sapiens, UniProt Q96GD4). Kind of data set: Inhibition of aurora B in human HeLa cells assessed as increase of >= 4N DNA level at 0.313 uM after 24 hrs using Hoechst staining by flow cytometry. The format is cell-based. In short, it runs like this: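 In the 24 h DNA ploidy assay, HeLa cells were exposed to compound for 24 h. The read-out was accumulation of cells with ≥4N DNA content relative to control. For the single-concentration test, cells were treated at 0.313 μM, and p-histone H3 Ser10 and DNA content (2N/4N/8N) were read by flow cytometry. The ploidy read-out gave an EC50.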
For orientation: In flow cytometry, cells or beads pass a laser one at a time.

The next data set relates to Mus musculus. Description: Inhibition of aurora B in human COLO205 cells xenografted in CD1 mouse assessed as reduction of phosphorylated histone H3 level at 50 mg/kg, po after 3 to 6 hrs by immunofluorescence-based flow cytometry. Format: functional. The settings on record: CD1, COLO 205. In short, it runs like this: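 Mice carried established COLO 205 xenografts of about 300 mm3 and received a single oral dose of vehicle or 50 mg/kg (N = 12 per group). Tumors were harvested at 3, 6 and 24 h (N = 4 per time point). p-Histone H3 was measured by immunofluorescence-based flow cytometry as the percentage of positive cells in G2/M. Groups were compared with ANOVA and Scheffe's post hoc test against vehicle.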

In data set [11] the target is Aurora kinase A (Homo sapiens) (UniProt O14965). Description: Inhibition of aurora A autophosphorylation in human HeLa cells at 0.313 uM after 3 hrs by Western blotting. For orientation: In western blotting, separated proteins are transferred to a membrane and probed.
The target of data set [12] is T1, Aurora kinase B. Kind of data set: Inhibition of aurora B autophosphorylation in human HeLa cells at 0.313 uM after 3 hrs by Western blotting.
The subject of a further data set is HeLa. Description: Induction of morphological changes in human HeLa cells at […] after 48 hrs using DAPI staining by microscopic analysis.
Data set [13] concerns the target T1, Aurora kinase B. Kind of data set: Inhibition of aurora B in human HeLa cells assessed as reduction of histone H3 phosphorylation at Ser10 at 0.313 uM after 24 hrs by flow cytometry.

Activity calls are given as the source filed them. The rule behind the calls is not given here.

T1 sequence (Q96GD4 whole entry): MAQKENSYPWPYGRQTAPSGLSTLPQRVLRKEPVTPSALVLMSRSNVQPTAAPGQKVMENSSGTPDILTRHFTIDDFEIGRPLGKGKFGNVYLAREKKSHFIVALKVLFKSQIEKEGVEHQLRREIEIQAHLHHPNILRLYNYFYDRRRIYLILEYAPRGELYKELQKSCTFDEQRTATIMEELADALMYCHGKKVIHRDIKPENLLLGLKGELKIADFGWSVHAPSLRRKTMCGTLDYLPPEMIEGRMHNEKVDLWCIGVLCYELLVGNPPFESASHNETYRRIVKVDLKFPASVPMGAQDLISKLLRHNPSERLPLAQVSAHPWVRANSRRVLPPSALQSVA
Chain of Aurora kinase A (Homo sapiens) (O14965 whole entry): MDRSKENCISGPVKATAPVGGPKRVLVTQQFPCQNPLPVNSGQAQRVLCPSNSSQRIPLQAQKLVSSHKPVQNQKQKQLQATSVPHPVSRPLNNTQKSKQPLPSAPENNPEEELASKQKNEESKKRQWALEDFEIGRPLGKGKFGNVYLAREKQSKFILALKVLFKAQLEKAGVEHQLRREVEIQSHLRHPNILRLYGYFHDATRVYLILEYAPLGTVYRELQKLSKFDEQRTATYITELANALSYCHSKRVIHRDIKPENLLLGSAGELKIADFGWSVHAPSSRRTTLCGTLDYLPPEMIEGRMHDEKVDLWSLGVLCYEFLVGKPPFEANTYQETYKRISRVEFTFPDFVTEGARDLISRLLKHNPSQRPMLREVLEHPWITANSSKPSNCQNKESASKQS
Chain of Macrophage colony-stimulating factor 1 receptor (P07333 whole entry): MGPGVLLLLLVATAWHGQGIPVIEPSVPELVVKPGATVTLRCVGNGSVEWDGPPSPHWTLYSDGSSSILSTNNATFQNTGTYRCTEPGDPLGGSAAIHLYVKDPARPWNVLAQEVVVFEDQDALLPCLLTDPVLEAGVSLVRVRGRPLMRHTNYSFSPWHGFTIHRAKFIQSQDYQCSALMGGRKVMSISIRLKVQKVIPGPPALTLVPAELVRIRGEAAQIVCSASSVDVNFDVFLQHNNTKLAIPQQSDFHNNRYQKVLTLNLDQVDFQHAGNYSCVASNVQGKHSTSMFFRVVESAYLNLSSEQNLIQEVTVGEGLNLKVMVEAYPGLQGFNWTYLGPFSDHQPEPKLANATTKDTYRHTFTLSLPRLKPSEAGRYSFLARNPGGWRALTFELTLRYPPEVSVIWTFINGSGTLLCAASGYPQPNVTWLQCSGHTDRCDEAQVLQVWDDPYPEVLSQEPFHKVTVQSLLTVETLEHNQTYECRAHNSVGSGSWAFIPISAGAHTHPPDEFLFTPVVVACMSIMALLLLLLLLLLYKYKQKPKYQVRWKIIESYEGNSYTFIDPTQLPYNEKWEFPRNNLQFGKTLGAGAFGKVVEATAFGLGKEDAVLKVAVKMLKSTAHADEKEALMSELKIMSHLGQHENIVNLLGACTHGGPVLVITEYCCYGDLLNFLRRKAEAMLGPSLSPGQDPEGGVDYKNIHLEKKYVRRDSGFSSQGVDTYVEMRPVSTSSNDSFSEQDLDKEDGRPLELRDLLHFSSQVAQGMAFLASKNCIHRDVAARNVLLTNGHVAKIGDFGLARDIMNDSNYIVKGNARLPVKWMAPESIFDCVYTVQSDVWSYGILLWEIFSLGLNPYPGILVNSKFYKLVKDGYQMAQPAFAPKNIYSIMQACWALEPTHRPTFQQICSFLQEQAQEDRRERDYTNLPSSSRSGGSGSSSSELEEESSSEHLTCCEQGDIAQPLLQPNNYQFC
Chain of Ribosomal protein S6 kinase alpha-5 (O75582 whole entry): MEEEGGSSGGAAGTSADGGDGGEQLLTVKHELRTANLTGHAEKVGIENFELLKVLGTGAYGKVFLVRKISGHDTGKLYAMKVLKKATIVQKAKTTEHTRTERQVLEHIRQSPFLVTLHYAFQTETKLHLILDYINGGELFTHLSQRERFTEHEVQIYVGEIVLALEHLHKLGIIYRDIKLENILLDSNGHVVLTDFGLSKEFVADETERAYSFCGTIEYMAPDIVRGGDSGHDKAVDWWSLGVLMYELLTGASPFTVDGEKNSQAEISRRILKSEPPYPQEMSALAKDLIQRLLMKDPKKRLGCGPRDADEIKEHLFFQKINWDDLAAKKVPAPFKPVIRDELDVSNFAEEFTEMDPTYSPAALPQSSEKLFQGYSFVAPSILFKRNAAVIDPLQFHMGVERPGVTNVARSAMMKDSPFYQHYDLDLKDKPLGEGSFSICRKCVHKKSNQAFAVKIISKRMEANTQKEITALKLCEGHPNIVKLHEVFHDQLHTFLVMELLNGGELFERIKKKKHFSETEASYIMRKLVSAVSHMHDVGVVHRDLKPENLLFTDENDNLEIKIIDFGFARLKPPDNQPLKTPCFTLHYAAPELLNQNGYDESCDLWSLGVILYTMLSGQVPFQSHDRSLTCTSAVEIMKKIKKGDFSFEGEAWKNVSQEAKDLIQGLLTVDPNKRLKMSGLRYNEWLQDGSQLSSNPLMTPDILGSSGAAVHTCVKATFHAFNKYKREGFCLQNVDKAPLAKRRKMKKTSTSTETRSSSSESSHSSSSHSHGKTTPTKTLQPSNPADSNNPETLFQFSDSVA
Chain of Angiopoietin-1 receptor (Q02763 whole entry): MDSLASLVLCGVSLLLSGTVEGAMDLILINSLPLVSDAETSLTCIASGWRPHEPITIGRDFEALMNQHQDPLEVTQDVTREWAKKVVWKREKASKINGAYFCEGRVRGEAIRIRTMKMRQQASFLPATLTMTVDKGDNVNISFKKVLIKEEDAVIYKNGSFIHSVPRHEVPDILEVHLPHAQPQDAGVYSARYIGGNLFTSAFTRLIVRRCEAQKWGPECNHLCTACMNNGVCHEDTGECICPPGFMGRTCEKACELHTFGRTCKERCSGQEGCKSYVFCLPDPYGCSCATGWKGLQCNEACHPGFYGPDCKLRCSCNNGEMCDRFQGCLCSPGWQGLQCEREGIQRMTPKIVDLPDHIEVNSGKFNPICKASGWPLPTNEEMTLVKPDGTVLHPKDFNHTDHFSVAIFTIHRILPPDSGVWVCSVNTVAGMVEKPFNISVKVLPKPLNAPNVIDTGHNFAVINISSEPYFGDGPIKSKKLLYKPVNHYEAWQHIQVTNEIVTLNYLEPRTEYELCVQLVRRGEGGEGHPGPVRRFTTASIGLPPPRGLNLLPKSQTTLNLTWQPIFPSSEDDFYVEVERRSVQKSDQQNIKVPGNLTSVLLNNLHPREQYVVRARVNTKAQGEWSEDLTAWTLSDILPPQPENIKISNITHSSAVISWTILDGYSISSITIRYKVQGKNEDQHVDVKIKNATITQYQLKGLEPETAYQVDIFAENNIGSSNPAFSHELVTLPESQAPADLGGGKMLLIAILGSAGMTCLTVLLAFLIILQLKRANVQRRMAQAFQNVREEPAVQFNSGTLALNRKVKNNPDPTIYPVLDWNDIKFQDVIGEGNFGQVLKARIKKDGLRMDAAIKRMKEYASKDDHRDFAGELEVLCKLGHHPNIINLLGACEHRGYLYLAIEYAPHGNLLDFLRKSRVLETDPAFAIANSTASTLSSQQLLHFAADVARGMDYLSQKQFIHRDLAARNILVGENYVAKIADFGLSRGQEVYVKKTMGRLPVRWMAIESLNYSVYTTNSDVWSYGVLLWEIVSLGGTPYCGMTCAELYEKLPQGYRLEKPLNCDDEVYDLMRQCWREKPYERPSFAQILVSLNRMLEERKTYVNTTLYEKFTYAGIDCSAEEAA
Chain of Proto-oncogene tyrosine-protein kinase Src (P12931 2-536 limits assumed): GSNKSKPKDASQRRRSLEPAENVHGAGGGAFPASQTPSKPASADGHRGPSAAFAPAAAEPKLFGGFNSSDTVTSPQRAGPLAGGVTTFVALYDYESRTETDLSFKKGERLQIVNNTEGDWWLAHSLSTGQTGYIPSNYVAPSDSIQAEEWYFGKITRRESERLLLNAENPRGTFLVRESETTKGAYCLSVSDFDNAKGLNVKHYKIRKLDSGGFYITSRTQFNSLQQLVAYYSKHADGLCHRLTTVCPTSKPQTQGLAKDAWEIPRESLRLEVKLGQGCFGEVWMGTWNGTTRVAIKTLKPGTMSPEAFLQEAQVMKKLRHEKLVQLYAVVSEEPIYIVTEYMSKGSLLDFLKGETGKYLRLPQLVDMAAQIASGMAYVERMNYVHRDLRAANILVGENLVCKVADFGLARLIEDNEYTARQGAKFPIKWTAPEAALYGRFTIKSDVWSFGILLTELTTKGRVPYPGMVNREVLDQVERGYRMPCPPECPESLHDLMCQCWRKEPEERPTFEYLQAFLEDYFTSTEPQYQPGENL
Chain of RAC-beta serine/threonine-protein kinase (P31751 whole entry): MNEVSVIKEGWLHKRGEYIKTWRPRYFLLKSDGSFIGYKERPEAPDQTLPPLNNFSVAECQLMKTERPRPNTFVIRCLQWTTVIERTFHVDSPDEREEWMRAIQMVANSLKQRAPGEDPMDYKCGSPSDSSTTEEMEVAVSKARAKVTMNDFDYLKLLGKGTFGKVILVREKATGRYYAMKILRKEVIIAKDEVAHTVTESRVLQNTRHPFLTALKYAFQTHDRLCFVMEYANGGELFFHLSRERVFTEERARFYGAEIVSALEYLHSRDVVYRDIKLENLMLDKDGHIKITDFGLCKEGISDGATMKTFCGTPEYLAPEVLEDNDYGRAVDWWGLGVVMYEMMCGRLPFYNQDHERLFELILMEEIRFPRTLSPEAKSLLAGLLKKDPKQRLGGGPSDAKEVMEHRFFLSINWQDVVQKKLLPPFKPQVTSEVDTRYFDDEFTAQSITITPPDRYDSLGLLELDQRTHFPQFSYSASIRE

Consider `CNc1nccc(-c2cccnc2Oc2ccc(NC(=O)c3cccc(C(F)(F)F)c3)cc2C)n1`, for which the IC50 was determined as 630 nM against Angiopoietin-1 receptor, 1350 nM in data set [1], 1580 nM in [2] and 5750 nM in [3].
As to `CNc1nccc(-c2cccnc2Oc2ccc(NC(=O)c3ccccc3Nc3ccccc3)cc2)n1`, the IC50 in data set [4] is greater than 1000 nM. The clearance in data set [5] is 60 mL/min/kg. The Vd in data set [6] worked out at 4.8 L/kg. The same molecule gave a half-life in data set [7] of 2.8 h.
Take `CNc1nccc(-c2cccnc2Oc2ccc(Nc3nnc(-c4ccc(F)cc4)c4ccccc34)cc2)n1`: the half-inhibitory concentration (IC50) in data set [8] and in data set [9] was greater than 25000 nM in each case. The outcome (at Aurora kinase B [10]; in [11]; at Aurora kinase B [12]; in the data set on HeLa; on Aurora kinase B [13]) was Active. Further, the inhibition in vivo at 50 mg/kg in the data set with Mus musculus was no less than 96%.
